Values joined by “and” are separate entries in the source; they are usually repeats but may differ in a detail not shown here. Equal entries are not always repeated.
Legend:
[1] = target: T1, hDOR (Homo sapiens, UniProt P41143); assay: G protein BRET functional assay at hDOR; format: cell-based; conditions: for IC50: read-out: IC50 ± SEM (antagonist activity), inhibition of a reference agonist; for agonist activity: concentrations up to 100 µM
Method in brief: (§1)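 HEK cells expressing the human receptor, co-transfected with Gα fused to an RLuc8 donor and Gγ fused to an mVenus acceptor. Receptor activation separates the G protein subunits, so the BRET signal falls. Agonist mode gives EC50 and Emax. Antagonist mode gives IC50 for inhibition of a reference agonist, and pA2 from Schild analysis. Values are mean ± SEM, n ≥ 3.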

[2] = target: T2, hMOR (Homo sapiens, UniProt P35372); assay: β-arrestin recruitment BRET assay at hMOR; format: cell-based; conditions: β-arrestin-2 BRET, in the presence of GRK2
[3] = target: T1, hDOR; assay: Radioligand binding at hDOR; conditions: read-out: Ki ± SEM, n ≥ 3
[4] = target: mouse MOR (mMOR) (Mus musculus, UniProt P42866); assay: G protein BRET functional assay at mouse MOR; format: cell-based
[5] = target: T3, hKOR (Homo sapiens, UniProt P41145); assay: G protein BRET functional assay at hKOR; format: cell-based; conditions: for IC50: read-out: IC50 ± SEM (antagonist activity), inhibition of a reference agonist (U-50,488); for agonist activity: concentrations up to 100 µM
Method in brief: as §1

[6] = target: human mu-opioid receptor (hMOR) (Homo sapiens, UniProt P35372); assay: G protein BRET functional assay at hMOR; format: cell-based; conditions: for maximal efficacy (Emax) relative to DAMGO: G protein BRET, agonist mode; for EC50: read-out: EC50 ± SEM (agonist activity), G protein BRET, HEK cells, mean ± SEM, n ≥ 3
[7] = test system: rodent opioid receptors; assay: G protein BRET functional assays using rodent opioid receptors; format: cell-based; conditions: rodent receptors (mouse or rat)
[8] = target: T3, hKOR; assay: Radioligand binding at hKOR; conditions: read-out: Ki ± SEM, n ≥ 3
[9] = target: T2, hMOR; assay: Radioligand binding at hMOR; conditions: read-out: Ki ± SEM, n ≥ 3

T3 sequence (P41145 whole entry): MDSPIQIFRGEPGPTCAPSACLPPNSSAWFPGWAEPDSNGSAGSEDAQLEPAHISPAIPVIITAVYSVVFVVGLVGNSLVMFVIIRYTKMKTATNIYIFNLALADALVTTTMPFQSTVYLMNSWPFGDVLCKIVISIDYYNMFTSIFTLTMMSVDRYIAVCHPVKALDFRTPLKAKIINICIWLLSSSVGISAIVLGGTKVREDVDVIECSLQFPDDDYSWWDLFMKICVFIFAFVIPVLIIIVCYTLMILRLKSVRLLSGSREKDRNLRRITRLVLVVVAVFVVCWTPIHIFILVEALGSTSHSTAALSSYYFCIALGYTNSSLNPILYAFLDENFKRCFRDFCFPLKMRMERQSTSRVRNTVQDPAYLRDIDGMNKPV
Sequence of human mu-opioid receptor (hMOR) (P35372 whole entry): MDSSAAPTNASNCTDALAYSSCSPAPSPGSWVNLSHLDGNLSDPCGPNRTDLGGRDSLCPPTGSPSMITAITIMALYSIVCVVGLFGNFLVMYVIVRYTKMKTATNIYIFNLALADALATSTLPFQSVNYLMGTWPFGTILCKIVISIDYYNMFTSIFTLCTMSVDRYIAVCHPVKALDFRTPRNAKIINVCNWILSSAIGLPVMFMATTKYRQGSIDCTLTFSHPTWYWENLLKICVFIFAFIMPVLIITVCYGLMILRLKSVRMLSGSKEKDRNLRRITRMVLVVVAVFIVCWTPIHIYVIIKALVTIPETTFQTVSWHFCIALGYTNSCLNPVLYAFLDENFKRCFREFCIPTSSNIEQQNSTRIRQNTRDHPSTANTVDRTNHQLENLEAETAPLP
T1 sequence (P41143 whole entry, the tested form may be a part): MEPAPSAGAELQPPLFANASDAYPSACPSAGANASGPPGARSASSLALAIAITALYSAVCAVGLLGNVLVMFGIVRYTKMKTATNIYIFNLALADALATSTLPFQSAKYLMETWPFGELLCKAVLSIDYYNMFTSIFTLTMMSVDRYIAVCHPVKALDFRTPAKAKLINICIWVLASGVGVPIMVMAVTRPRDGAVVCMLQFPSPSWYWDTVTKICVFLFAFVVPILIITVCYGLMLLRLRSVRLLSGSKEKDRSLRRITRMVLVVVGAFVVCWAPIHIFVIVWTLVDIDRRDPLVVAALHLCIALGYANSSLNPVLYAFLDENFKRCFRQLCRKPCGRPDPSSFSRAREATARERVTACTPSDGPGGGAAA
T2 sequence (P35372 whole entry): as the sequence (P35372 whole entry) above
Sequence of mouse MOR (mMOR) (P42866 whole entry): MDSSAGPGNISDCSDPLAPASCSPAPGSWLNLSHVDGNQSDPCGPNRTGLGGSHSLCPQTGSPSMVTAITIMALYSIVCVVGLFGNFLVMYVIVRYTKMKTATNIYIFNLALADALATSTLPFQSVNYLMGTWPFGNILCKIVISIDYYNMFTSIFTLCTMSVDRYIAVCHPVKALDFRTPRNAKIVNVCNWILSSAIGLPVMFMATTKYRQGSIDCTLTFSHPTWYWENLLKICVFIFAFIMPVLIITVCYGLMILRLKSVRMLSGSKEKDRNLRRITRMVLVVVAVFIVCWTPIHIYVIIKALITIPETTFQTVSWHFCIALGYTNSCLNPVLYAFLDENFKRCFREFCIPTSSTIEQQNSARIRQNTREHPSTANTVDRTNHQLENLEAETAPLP

Compound	IC50 [1]	Ki [3]	IC50 [5]	agonist or antagonist activity at rodent opioid receptors [7]	agonist activity [1]	agonist activity [5]	also measured
CC[C@@H]1CN2CC[C@@]3(O)C(=Nc4cccc(OC)c43)[C@@H]2C[C@@H]1/C(=C\OC)C(=O)OC [Compound 7-OH, 7-hydroxymitragynine]	> 10 µM	0.219 ± 0.041 µM	7.9 µM	–	–	–	β-arrestin recruitment [2]: no measurable β-arrestin binding; agonist activity at mMOR [4]: retains its agonist activity; pA2 (Schild analysis) ([5]; competitive antagonism): 490 ± 131 nM; pA2 determined from Schild analysis ([5]; competitive antagonism): 0.49 µM
CO/C=C(/C(=O)OC)[C@@H]1CCN2CCc3c([nH]c4cccc(OC)c34)[C@@H]2C1 [Compound 3, desethylmitragynine]	–	–	–	–	–	–	maximal efficacy (Emax) relative to DAMGO [6]: 59%; EC50 [6]: 12 ± 7.6 µM
mitragynine	> 10 µM	> 10 µM	8.5 µM	no agonist activity	–	–	antagonist activity at hDOR [1]: very low potency; Ki [8]: 0.772 ± 0.207 µM; pA2 determined from Schild analysis ([5]; competitive antagonism): 1.4 ± 0.40 µM and 1.4 µM
C=C[C@H]1CN2CCc3c([nH]c4cccc(OC)c34)[C@@H]2C[C@@H]1/C(=C\OC)C(=O)OC [paynantheine]	–	> 10 µM	–	no notable agonist or antagonist activity	no measurable agonist activity	no measurable agonist activity	agonist activity ([6]; concentrations up to 100 µM): no measurable agonist activity; IC50 ([6]; read-out: IC50 ± SEM (antagonist activity), inhibition of a reference agonist, n ≥ 3): 2.2 µM; Ki [9]: 0.41 ± 0.152 µM
CCC1CN2CCc3c([nH]c4cccc(OC)c34)C2CC1C(=COC)C(=O)OC (single isomer, unassigned; (+)) [(+)-mitragynine]	–	–	–	–	–	–	Emax ([5]; G protein BRET, agonist mode): 31%
CC[C@@H]1CN2CCc3c([nH]c4cccc(O)c34)[C@@H]2C[C@@H]1/C(=C\OC)C(=O)OC [Compound 1]	–	–	–	–	–	–	maximal efficacy (Emax) relative to DAMGO [6]: 29%; EC50 [6]: 0.681 ± 0.379 µM
CC[C@@H]1CN2CCc3c([nH]c4cccc(OC)c34)[C@H]2C[C@@H]1/C(=C\OC)C(=O)OC [speciociliatine]	> 10 µM	> 10 µM	> 10 µM	no notable agonist or antagonist activity	no measurable agonist activity	no measurable agonist activity	–
CC[C@H]1CN2CCc3c([nH]c4cccc(OC)c34)[C@@H]2C[C@@H]1/C(=C\OC)C(=O)OC [speciogynine]	> 10 µM	> 10 µM	> 10 µM	no notable agonist or antagonist activity	no measurable agonist activity	no measurable agonist activity	–

Reference: PMC5189718 (Journal of the American Chemical Society, 2016)
